# From ChEMBL document CHEMBL4229550, “An antimycobacterial pleuromutilin analogue effective against dormant bacilli” (Bioorg Med Chem, 2018)
# Calls of active or inactive are those of the source. The calls are words filed in the database; no cut-off is given here.
# How the values were obtained:
# [1] = Half life in Sprague-Dawley rat liver microsomes at 500 ng/ml preincubated for 5 mins followed by NADPH addition by C-MS/MS analysis; assay type: ADME, microsome
# [2] = test system: Streptococcus pneumoniae; assay: Antibacterial activity against Streptococcus pneumoniae ATCC 6301 incubated for 24 hrs under aerobic condition by MABA; assay type: functional; conditions: ATCC 6301, 24 h, read-out: MIC100
# In short: (§1)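 Mid-log cultures at OD 0.5 were exposed to serial dilutions under aerobic conditions at 37 °C for 24 h. Resazurin was then added from a 0.08% stock for 1 h. MIC100 was the lowest concentration where the dye stayed blue (pink means growth). Absorbance was also read at 570 and 600 nm.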
# [3] = test system: Acinetobacter baumannii; assay: Bactericidal activity against Acinetobacter baumannii ATCC 19606 incubated for 24 hrs under aerobic condition by MABA; assay type: functional; conditions: ATCC 19606 = CIP 70.34 = JCM 6841, 24 h
# [4] = test system: Bacillus subtilis; assay: Bactericidal activity against Bacillus subtilis ATCC 6051 incubated for 24 hrs under aerobic condition by MABA; assay type: functional; conditions: ATCC 6051, 24 h
# [5] = test system: Klebsiella pneumoniae; assay: Antibacterial activity against Klebsiella pneumoniae ATCC 12019 incubated for 24 hrs under aerobic condition by MABA; assay type: functional; conditions: ATCC 12019, 24 h, read-out: MIC100; in short: as §1
# [6] = test system: Staphylococcus aureus; assay: Bactericidal activity against Staphylococcus aureus incubated for 24 hrs under aerobic condition by MABA; assay type: functional
# [7] = test system: Escherichia coli; assay: Antibacterial activity against Escherichia coli ATCC 10798 incubated for 24 hrs under aerobic condition by MABA; assay type: functional; conditions: ATCC 10798, 24 h, read-out: MIC100; in short: as §1
# [8] = test system: Escherichia coli; assay: Inhibition of protein translation/transcription in Escherichia coli S30 cell extract at 0.1 ug/ml using circular DNA with pBESTluc after 60 mins by luciferase reporter gene assay; assay type: functional
# In short: (§2)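 Coupled transcription/translation used E. coli S30 extract, amino acid mix and premix, with the pBESTluc template carrying firefly luciferase under the tac promoter. Compounds were added in DMSO and reactions were started with DNA. Incubation was 60 min at 37 °C, stopped on ice, and luciferase was read after adding assay substrate.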
# [9] = test system: Erythrocyte; assay: Hemolytic activity in sheep erythrocytes after 2 hrs; assay type: ADME, cell-based; conditions: Ovis aries
# In short: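 Washed heparinized sheep erythrocytes at 3% in buffer pH 7.4 were treated with 2–200 µg/mL for 2 h at 37 °C with gentle shaking. Triton X-100 (0.01–1%) was the positive control and PEG:H2O diluent the negative control. Released hemoglobin was read at OD540 and % hemolysis calculated against both controls.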
# [10] = test system: Staphylococcus aureus; assay: Bactericidal activity against Staphylococcus aureus ATCC 25923 incubated for 24 hrs under aerobic condition by MABA; assay type: functional; conditions: ATCC 25923, 24 h
# [11] = test system: Acinetobacter baumannii; assay: Antibacterial activity against Acinetobacter baumannii ATCC 19606 incubated for 24 hrs under aerobic condition by MABA; assay type: functional; conditions: ATCC 19606 = CIP 70.34 = JCM 6841, 24 h, read-out: MIC100; in short: as §1
# [12] = test system: Mycolicibacterium smegmatis; assay: Bactericidal activity against Mycobacterium smegmatis ATCC 607 incubated for 48 hrs under aerobic condition by MABA; assay type: functional; conditions: ATCC 607, 48 h
# [13] = test system: Escherichia coli; assay: Bactericidal activity against Escherichia coli ATCC 10798 incubated for 24 hrs under aerobic condition by MABA; assay type: functional; conditions: ATCC 10798, 24 h
# [14] = test system: Staphylococcus aureus; assay: Antibacterial activity against Staphylococcus aureus ATCC 25923 incubated for 24 hrs under aerobic condition by MABA; assay type: functional; conditions: ATCC 25923, 24 h, read-out: MIC100; in short: as §1
# [15] = test system: Staphylococcus aureus; assay: Antibacterial activity against Staphylococcus aureus BAA 44 incubated for 24 hrs under aerobic condition by MABA; assay type: functional; conditions: BAA 44, 24 h, read-out: MIC100; in short: as §1
# [16] = test system: Bacillus subtilis; assay: Antibacterial activity against Bacillus subtilis ATCC 6051 incubated for 24 hrs under aerobic condition by MABA; assay type: functional; conditions: ATCC 6051, 24 h, read-out: MIC100; in short: as §1
# [17] = test system: Streptococcus salivarius; assay: Bactericidal activity against Streptococcus salivarius ATCC 6301 incubated for 24 hrs under aerobic condition by MABA; assay type: functional; conditions: ATCC 6301, 24 h
# [18] = test system: Escherichia coli; assay: Inhibition of protein translation/transcription in Escherichia coli S30 cell extract at 0.5 ug/ml using circular DNA with pBESTluc after 60 mins by luciferase reporter gene assay; assay type: functional; in short: as §2
# [19] = test system: Enterococcus faecalis; assay: Bactericidal activity against Enterococcus faecalis ATCC 19433 incubated for 24 hrs under aerobic condition by MABA; assay type: functional; conditions: ATCC 19433, 24 h
# [20] = test system: Enterococcus faecalis; assay: Antibacterial activity against Enterococcus faecalis ATCC 349 incubated for 24 hrs under aerobic condition by MABA; assay type: functional; conditions: ATCC 349, 24 h, read-out: MIC100; in short: as §1
# [21] = test system: Klebsiella pneumoniae; assay: Bactericidal activity against Klebsiella pneumoniae ATCC 12019 incubated for 24 hrs under aerobic condition by MABA; assay type: functional; conditions: ATCC 12019, 24 h
# [22] = test system: Mycolicibacterium smegmatis; assay: Antibacterial activity against Mycobacterium smegmatis ATCC 607 incubated for 48 hrs under aerobic condition by MABA; assay type: functional; conditions: ATCC 607, 48 h, read-out: MIC100
# In short: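 Mid-log culture at OD 0.5 was incubated with serial dilutions aerobically at 37 °C for 48 h. Resazurin was then added from a 0.08% stock for 1 h. MIC100 was the lowest concentration that stayed blue; absorbance was also read at 570/600 nm.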
# [23] = test system: Mycobacterium tuberculosis; assay: Bactericidal activity against replicating Mycobacterium tuberculosis H37Rv incubated for 15 days under aerobic condition by MABA; assay type: functional; conditions: 360 h
# In short: (§3)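 Mtb H37Rv grown in 7H9/OADC at 37 °C with shaking to OD600 0.5. The 0.5-OD culture is exposed aerobically to serial dilutions for 15 days at 37 °C. Resazurin (0.02% stock) is then added for 4 h at 37 °C with shaking.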
# [24] = test system: Streptococcus pneumoniae; assay: Bactericidal activity against Streptococcus pneumoniae ATCC 6301 incubated for 24 hrs under aerobic condition by MABA; assay type: functional; conditions: ATCC 6301, 24 h
# [25] = test system: Clostridioides difficile; assay: Bactericidal activity against Clostridium difficile ATCC 700057 incubated for 24 hrs […] by MABA; assay type: functional; conditions: ATCC 700057, 24 h
# [26] = test system: Staphylococcus aureus; assay: Bactericidal activity against Staphylococcus aureus BAA 1683 incubated for 24 hrs under aerobic condition by MABA; assay type: functional; conditions: BAA 1683, 24 h
# [27] = test system: Mycobacterium tuberculosis; assay: Antibacterial activity against replicating Mycobacterium tuberculosis H37Rv incubated for 15 days under aerobic condition by MABA; assay type: functional; conditions: 360 h, read-out: MIC100; in short: as §3
# [28] = test system: Enterococcus faecalis; assay: Antibacterial activity against Enterococcus faecalis ATCC 19433 incubated for 24 hrs under aerobic condition by MABA; assay type: functional; conditions: ATCC 19433, 24 h, read-out: MIC100; in short: as §1
# [29] = test system: Staphylococcus aureus; assay: Antibacterial activity against Staphylococcus aureus incubated for 24 hrs under aerobic condition by MABA; assay type: functional; conditions: read-out: MIC100
# In short: (§4)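 Resazurin was then added from a 0.08% stock for 1 h. MIC100 was the lowest concentration where the dye stayed blue (pink means growth). Absorbance was also read at 570 and 600 nm.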
# [30] = Selectivity index, ratio of IC50 for African green monkey Vero cells to MIC100 for replicating Mycobacterium tuberculosis H37Rv by MABA; assay type: toxicity; conditions: read-out: Selectivity Index
# In short: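 Vero cells are cultured in EMEM with 10% FBS and exposed for 72 h to 0.78–200 µg/mL. Medium is switched to phenol-red-free EMEM, MTT is added, and formazan is read at 570 nm to give IC50. The selectivity index is Vero IC50 divided by the MABA MIC.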
# [31] = test system: Mycobacterium tuberculosis; assay: Bactericidal activity against Mycobacterium tuberculosis H37Rv at 2 times MIC measured every 24 hrs up to 12 days by time kill assay relative to control; assay type: functional
# In short: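 Mid-log H37Rv (OD 0.5) is diluted to OD 0.25 and exposed at MIC, 2×MIC or 4×MIC. Every 24 h cultures are diluted 10- to 10,000-fold and plated on 7H10/OADC agar. Plates are incubated 15 days at 37 °C before colony counts.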
# [32] = test system: Streptococcus salivarius; assay: Antibacterial activity against Streptococcus salivarius […] incubated for 24 hrs under aerobic condition by MABA; assay type: functional; conditions: read-out: MIC100; in short: as §4
# [33] = test system: Staphylococcus aureus; assay: Bactericidal activity against Staphylococcus aureus BAA 2094 incubated for 24 hrs under aerobic condition by MABA; assay type: functional; conditions: BAA 2094, 24 h
# [34] = test system: Staphylococcus aureus; assay: Antibacterial activity against Staphylococcus aureus BAA 1683 incubated for 24 hrs under aerobic condition by MABA; assay type: functional; conditions: BAA 1683, 24 h, read-out: MIC100; in short: as §1
# [35] = test system: Enterococcus faecalis; assay: Bactericidal activity against Enterococcus faecalis ATCC 349 incubated for 24 hrs under aerobic condition by MABA; assay type: functional; conditions: ATCC 349, 24 h
# [36] = test system: Mycobacterium tuberculosis; assay: Antibacterial activity against Mycobacterium tuberculosis; assay type: functional; conditions: read-out: MIC100; in short: as §3
# [37] = test system: Vero; assay: Cytotoxicity against African green monkey Vero cells assessed as reduction in cell viability after 72 hrs by MTT assay; assay type: cell-based; conditions: Chlorocebus sabaeus
# In short: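 Vero cells were grown in complete EMEM with 10% FBS and exposed for 72 h to 0.78–200 µg/mL. The medium was then swapped for phenol-red-free EMEM and MTT was added. Formazan absorbance was read at 570 nm to give IC50.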
# [38] = test system: Staphylococcus aureus; assay: Bactericidal activity against Staphylococcus aureus BAA 44 incubated for 24 hrs under aerobic condition by MABA; assay type: functional; conditions: BAA 44, 24 h
# [39] = test system: Staphylococcus aureus; assay: Antibacterial activity against Staphylococcus aureus BAA 2094 incubated for 24 hrs under aerobic condition by MABA; assay type: functional; conditions: BAA 2094, 24 h, read-out: MIC100; in short: as §4
# [40] = Apparent permeability from basolateral to apical side in human Caco2 cells at 10 uM after 2 hrs by LC-MS/MS analysis; assay type: ADME, cell-based; conditions: caco-2, 2 h
smiles,measurement,setting,value
CC[C@]1(C)C[C@@H](OC(=O)CSC(C)(C)CNC(=O)[C@H](N)CC(C)C)[C@]2(C)[C@H](C)CC[C@]3(CCC(=O)[C@H]32)[C@@H](C)[C@@H]1O,t1/2,[1],< 5 min
same,MIC,[2],25 µg/mL
same,MBC,[3],12.5 µg/mL
same,MBC,[4],25 µg/mL
same,MIC,[5],25 µg/mL
same,MBC,[6],0.8 µg/mL
same,MIC,[7],12.5 µg/mL
same,inhibition,[8],Active
same,IC50,[9],> 200 µM
same,MBC,[10],> 25 µg/mL
same,MIC,[11],9.38 µg/mL
same,MBC,[12],25 µg/mL
same,MBC,[13],> 25 µg/mL
same,MIC,[14],> 25 µg/mL
same,MIC,[15],> 25 µg/mL
same,MIC,[16],12.5 µg/mL
same,MBC,[17],> 25 µg/mL
same,inhibition,[18],Active
same,MBC,[19],25 µg/mL
same,MIC,[20],> 25 µg/mL
same,MBC,[21],> 25 µg/mL
same,MIC,[22],6.25 µg/mL
same,MBC,[23],0.77 µg/mL
same,MBC,[24],> 25 µg/mL
same,MBC,[25],1.56 µg/mL
same,MBC,[26],> 25 µg/mL
same,MIC,[27],0.78 µg/mL
same,MIC,[28],12.5 µg/mL
same,MIC,[29],0.4 µg/mL
same,selectivity ratio,[30],32
same,Activity,[31],100%
same,MIC,[32],0.4 µg/mL
same,MBC,[33],> 25 µg/mL
same,MIC,[34],> 25 µg/mL
same,MBC,[35],> 25 µg/mL
same,MIC,[36],< 6.25 µg/mL
same,IC50,[37],25 µg/mL
same,MBC,[38],> 25 µg/mL
same,MIC,[39],> 25 µg/mL
CNC(=C[N+](=O)[O-])NCCSCc1ccc(CN(C)C)o1 [RANITIDINE],Papp,[40],1.14 ×10⁻⁶ cm/s
CC[C@@H](CO)NCCN[C@@H](CC)CO [ETHAMBUTOL],MIC,[27],0.78 µg/mL
same,selectivity ratio,[30],> 256
same,IC50,[37],> 200 µg/mL
